Compound activity as filed in PubChem BioAssay.
S1P1 ag pot: activates or potentiates agonism at human S1P1 receptor. P21453. S1P1 CRE-bla cells, forskolin, beta-lactamase FRET, potentiator mode; S1P1 agonist co-added at EC20, 2 nM; 100% = saturating reference agonist, 0% = basal. hit rate 0.57% among 56,000. AID 449. activation, % at 9.5 µM;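 active = activation above a cutoff set at the mean activation of all tested compounds plus 3 SD, cut at about 54% in these data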;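 also: forskolin at 4 µM as EC80 and the EC20 agonist is SEW2871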
Target sequence (P21453 whole entry, looked up): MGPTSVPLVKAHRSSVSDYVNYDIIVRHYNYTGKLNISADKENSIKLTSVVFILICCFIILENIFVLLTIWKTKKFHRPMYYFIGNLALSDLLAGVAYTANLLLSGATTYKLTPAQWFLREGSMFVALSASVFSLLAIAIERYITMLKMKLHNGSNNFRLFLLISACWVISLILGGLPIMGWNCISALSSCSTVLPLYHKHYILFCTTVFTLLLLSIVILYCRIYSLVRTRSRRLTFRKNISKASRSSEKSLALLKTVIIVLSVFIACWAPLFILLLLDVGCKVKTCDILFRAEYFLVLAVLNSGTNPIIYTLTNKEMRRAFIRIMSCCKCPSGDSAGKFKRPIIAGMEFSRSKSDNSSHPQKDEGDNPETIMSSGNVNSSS
S1P3 agonist: S1P3 (human) receptor agonism; Q99500; S1P3 NFAT-BLA reporter cells, FRET ratio; relative to 1 µM S1P, basal subtracted; activation, % at 4.5 µM; hit rate 0.1% among 60,000;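 active = activation above the screen-wide mean plus 3 SD, cut at about 4.5% in these data, passing the limit was not always enough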
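Measure – % activation relative to 1 µM S1P (100%), per plate · System – stable CHO line with human S1P3, Gα16, NFAT-BLA reporter · Timing – cells plated overnight, compound 4 h 37 °C, substrate 2 h RT · Technique – fluorescent BLA substrate, ex 405 nm, em 460/535 nm ratio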
D1 mod: allosteric modulators of human D1 dopamine receptor. P21728. HEK293 D1, CRE-luciferase, dopamine EC30 potentiation; actives deviate in either direction. B-score at 10 µM. hit rate 5.9% among 58,000;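 active = luminescence count or its row- and column-corrected plate score outside the 99.7% band of the plate's sample wells, on either side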
M1 antagonist: antagonists of rat M1 muscarinic receptor; P08482; B-score at 10 µM; hit rate 3.4% among 64,000; CHO-M1 cells, Fluo-4 calcium, ACh EC80 antagonist mode; stronger effect = lower value;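 active = calcium fluorescence response, raw or row-and-column corrected B-score, differing from the plate sample mean either way at a set confidence level, mostly lower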
M1 ag: M1 muscarinic receptor agonism | CHO-M1 cells, Fluo-4 calcium fluorescence, agonist mode; stronger effect = higher value | B-score at 10 µM | hit rate 3% among 64,000 | AID 626;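 active = fluorescence rise, raw or as B-score row- and column-corrected plate score, outside the 99.7% band of its plate's samples, either direction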
D1 PAM confirm: confirmation of human D1 dopamine receptor allosteric modulators | AID 642 | hit rate 88% among 2,200 | shares compounds with D1 mod | HEK293 D1 CRE-luciferase, dopamine EC30 potentiation; stronger effect = higher value | luminescence at 10 µM;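 active = luminescence in either of two replicates above the same-plate mean plus 3 SD of the low-dose dopamine control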
D1 ag no DA: activates D1 CRE-luciferase signal without dopamine present | HEK293 D1 CRE-luciferase, luminescence, no dopamine; stronger effect = higher value | shares compounds with D1 mod | hit rate 0.8% among 1,900 | AID 646 | luminescence at 10 µM; in the data active = luminescence above about 3900
Isoprot counter: isoproterenol response counter-screen activity for D1 modulators. HEK293 D1 CRE-luciferase, isoproterenol EC30 counter-screen; stronger effect = higher value. luminescence at 10 µM. shares compounds with D1 mod. hit rate 63% among 2,200;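 active = luminescence in either replicate above plate mean of wells with a partly effective reference agonist dose plus 3 SD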;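 also: isoproterenol raises cAMP through native beta-adrenoceptor Gs so signal bypasses D1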
Large screens that a line does not name were inactive (follow-up assays come after a bar, where shown). In the library only some 11% were active in any assay of this set; here they are far more common.

COC(=O)C1CCN(c2cc(=O)n(-c3ccc(OC)cc3)c(=O)[nH]2)CC1	none
CCOC(=O)CC(=O)Nc1nc2ccccc2s1	none (no result: M1 antagonist, M1 ag)
CC1(C)Cc2c(C#N)c(N3CCCC3)nc(-c3ccco3)c2CO1	D1 mod 5.3 | D1 PAM confirm 9980 | D1 ag no DA inactive | Isoprot counter inactive
Cc1cc(NC(=O)c2cnc3ccccn3c2=O)no1	none (no result: D1 mod)
c1ccc(-c2nc3cc(Oc4ccc5oc(-c6ccccn6)nc5c4)ccc3o2)nc1	none
CCn1c(=S)sc2c(=O)n(-c3ccccc3)c(SC)nc21	none (no result: S1P1 ag pot, S1P3 agonist)
COc1ccc(CCNc2c(N)n(Cc3ccccc3)c(=O)[nH]c2=O)cc1OC	D1 mod 4.7 | D1 PAM confirm 14452 | D1 ag no DA inactive | Isoprot counter 5560
N#CC1=C(N)n2c(s/c(=C\c3ccco3)c2=O)=C(C#N)C1c1ccco1 (centres undefined)	D1 mod 12 | D1 PAM confirm 14056 | D1 ag no DA inactive | Isoprot counter inactive
O=S(=O)(NC1CCCCCC1)c1cccc2cccnc12	D1 mod 5.5 | D1 PAM confirm 9760 | D1 ag no DA inactive | Isoprot counter 3500
O=C(Nc1cccnc1)c1cnn2cccnc12	D1 mod 4.56 | D1 PAM confirm 7304 | D1 ag no DA inactive | Isoprot counter 2820
Cn1c(N2CCCC2)nc2c1c(=O)n(Cc1ccc(F)cc1)c(=O)n2C	D1 mod 4.46 | D1 PAM confirm 12452 | D1 ag no DA inactive | Isoprot counter 4528
CCOC(=O)CN=C1CC(C)(C)CC2=C1Sc1ncnc(N(C)C)c1N2	D1 mod 5.4, M1 ag 8.2 | D1 PAM confirm 10372 | D1 ag no DA inactive | Isoprot counter 4260
Cc1cccc(CCNS(=O)(=O)c2cnc[nH]2)c1	D1 mod 4.4 | D1 PAM confirm inactive | D1 ag no DA inactive | Isoprot counter inactive
CC(C)c1nnc(N2C(=O)c3oc4ccccc4c(=O)c3C2c2ccco2)s1 (centres undefined)	none
CCOC(=O)c1[nH]c2ccc(F)cc2c1NC(=O)CN1CCc2cc(OC)c(OC)cc2C1	D1 mod 1.72 | D1 PAM confirm 9280 | D1 ag no DA inactive | Isoprot counter 4108
O=S(=O)(N1CCOCC1)n1nnc2ccccc21	none
COC(=O)C1=CN(CC2CCCO2)C=C(C(=O)OC)C1c1cc(OC)c(OC)c(OC)c1 (centres undefined)	none (no result: S1P1 ag pot, S1P3 agonist, D1 mod)
COc1cc(C2C(C#N)=C(N)Oc3cc(O)ccc32)cc2c1OCO2 (centres undefined)	D1 mod 4.1 | D1 PAM confirm 11740 | D1 ag no DA inactive | Isoprot counter 3432
Cc1c(NC(=O)CN2C(=O)c3ccccc3C2=O)c(=O)n(-c2ccccc2)n1C	D1 mod 3.73 | D1 PAM confirm inactive | D1 ag no DA inactive | Isoprot counter inactive
CCCCCSc1nnc2c(n1)OC(c1cccn1C)N(C(C)=O)c1ccccc1-2 (centres undefined)	D1 mod 2.69 | D1 PAM confirm inactive | D1 ag no DA inactive | Isoprot counter inactive
COc1ccc2c(C)cc(=O)oc2c1C	D1 mod 5.73 | D1 PAM confirm 11556 | Isoprot counter 3204
COc1cccc(-c2csc(NC(C)=O)n2)c1	none
CCSc1nsc(SCC)c1C(N)=O	none (no result: S1P1 ag pot, S1P3 agonist)
COc1nc(N2CCOCC2)nc(-n2cccc2)n1	D1 mod 17 | D1 PAM confirm 12956 | D1 ag no DA inactive | Isoprot counter 5204
Nc1c(NCCC2=CCCCC2)c(=O)[nH]c(=O)n1Cc1ccccc1	none (no result: D1 mod)
OC[C@H]1O[C@@H](n2cnc3c(NC4CCCC4)ncnc32)[C@H](O)[C@@H]1O	D1 mod 5.48 | D1 PAM confirm 7504 | D1 ag no DA inactive | Isoprot counter 5496
CCCNC(=O)c1ccccc1NC(=O)CN(c1ccccc1OCC)S(C)(=O)=O	none
COC(=O)c1[nH]c2ccc(Cl)cc2c1NC(=O)CN1CCc2cc(OC)c(OC)cc2C1	none
N#CC1=C(N)Oc2c(oc(CO)cc2=O)C12C(=O)Nc1ccc(Cl)cc12 (centres undefined)	none
CCCn1c(C)cc(=O)c2cc(NC(=O)c3cnccn3)ccc21	none (no result: M1 antagonist, M1 ag)
CCOc1ccc(C2Oc3nc(SC)nnc3-c3ccccc3N2C(C)=O)cc1OC (centres undefined)	D1 mod 8.36 | D1 PAM confirm 11344 | D1 ag no DA inactive | Isoprot counter inactive
COc1ccc(CSc2n[nH]c(C)n2)cc1Br	D1 mod 6.5 (no result: S1P1 ag pot, S1P3 agonist) | D1 PAM confirm 10580 | Isoprot counter 2984
CCCc1ccc(Oc2c(-c3ccc(O)c(C)c3O)n[nH]c2C)cc1	none
CC1(C)Cc2c(C#N)c(NCc3ccco3)nc(-c3ccco3)c2CO1	none (no result: D1 mod)
COc1ccc(CC(=O)Nc2nc(C)cs2)cc1OC	D1 mod 3.9 | D1 PAM confirm 12824 | D1 ag no DA inactive | Isoprot counter 3836
CCC(=O)Nc1c(C#N)c2nc3ccccc3nc2n1C1CCCCC1	none
c1ccc(Oc2nc(Oc3ccccc3)nc(N3CCOCC3)n2)cc1	D1 mod 3.7 | D1 PAM confirm 6884 | Isoprot counter 2828
Cc1ccc(-n2c(=O)cc(N3CC(C)CC(C)C3)[nH]c2=O)cc1 (centres undefined)	D1 mod 3.58 (no result: S1P1 ag pot, S1P3 agonist) | D1 PAM confirm 3236 | D1 ag no DA inactive | Isoprot counter inactive
Cc1c(NC(=O)CC(=O)Nc2c(C)n(C)n(-c3ccccc3)c2=O)c(=O)n(-c2ccccc2)n1C	none (no result: D1 mod)
O=C(CCc1ccc(CCC(=O)c2cccs2)s1)c1cccs1	D1 mod 3.38 | D1 PAM confirm 11800 | D1 ag no DA inactive | Isoprot counter inactive
C=C(C)CSc1nc2c(cc1C#N)CCC2	D1 mod 5.01 (no result: S1P1 ag pot, S1P3 agonist) | D1 PAM confirm 8952 | D1 ag no DA inactive | Isoprot counter inactive
CCOC(=O)c1ccc(Oc2nc(NC)nc(OC)n2)cc1	D1 mod 3.8, M1 antagonist 2.7 (no result: S1P1 ag pot, S1P3 agonist) | D1 PAM confirm 9704 | D1 ag no DA inactive | Isoprot counter 3236
COc1ccc(C2(C(=O)N3CCCC3)CCOCC2)cc1OC	none
N#CCSc1nc2c(sc(=S)n2Cc2ccco2)c(=O)n1-c1ccc(F)cc1	D1 mod 2.97 (no result: S1P1 ag pot, S1P3 agonist) | D1 PAM confirm 10848 | D1 ag no DA inactive | Isoprot counter inactive
Fc1ccccc1COc1cccc(/C=N/n2cnnc2)c1	none
Cc1noc(C)c1CSc1nnc(-c2ccccc2)n1Cc1ccco1	D1 mod 4.7 | D1 PAM confirm inactive | D1 ag no DA inactive | Isoprot counter inactive
CC(C)(C)c1cc(Cc2ccccc2)[nH]n1	none
C=CCSc1nc2c(cc1C#N)CCC2	none
Cc1ccc2nc(NC(=O)c3cccs3)sc2c1	none (no result: S1P1 ag pot, S1P3 agonist)
Cc1cc(Oc2ccc(-c3ccccc3)cc2)nc(N2CCOCC2)n1	none
CN(C)CCN1C(=O)C(=O)/C(=C(/O)c2ccc(OCc3ccccc3)cc2)C1c1ccncc1 (centres undefined)	none
COc1ccc(OC)c(C2=Nn3c(nnc3-c3ccncc3)SC2)c1	none (no result: S1P1 ag pot, S1P3 agonist, D1 mod)
